These results are taken from PMC11303814 (Nature Communications, 2024).

Residue numbers refer to the chain shown, from its start.

Holding throughout (format): cell-based
The target of experiment [1] is T1, rP2X7-Q143A/I214A (Rattus norvegicus, UniProt Q64663, I214A/Q143A).
T1 sequence (Q64663 1-595 Q143A/I214A): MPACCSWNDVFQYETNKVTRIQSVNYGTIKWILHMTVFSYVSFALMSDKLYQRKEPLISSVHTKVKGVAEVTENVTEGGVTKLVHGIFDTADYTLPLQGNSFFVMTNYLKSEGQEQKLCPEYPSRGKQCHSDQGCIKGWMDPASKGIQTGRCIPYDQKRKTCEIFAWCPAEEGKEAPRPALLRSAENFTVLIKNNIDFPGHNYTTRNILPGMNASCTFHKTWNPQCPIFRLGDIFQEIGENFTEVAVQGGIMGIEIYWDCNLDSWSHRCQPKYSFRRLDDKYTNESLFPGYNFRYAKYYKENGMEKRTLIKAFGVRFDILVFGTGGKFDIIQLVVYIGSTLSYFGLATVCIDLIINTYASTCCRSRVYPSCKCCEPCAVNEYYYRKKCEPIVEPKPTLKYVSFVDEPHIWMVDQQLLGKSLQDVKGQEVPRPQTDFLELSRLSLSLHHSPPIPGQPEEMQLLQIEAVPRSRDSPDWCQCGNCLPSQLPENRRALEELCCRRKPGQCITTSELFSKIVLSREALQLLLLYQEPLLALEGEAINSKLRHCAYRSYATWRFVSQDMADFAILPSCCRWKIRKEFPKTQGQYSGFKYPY
As to the kind of experiment: TEVC dose response. As to conditions: read-out: EC50 (apparent affinity), mean ± SD, triplicate. An outline of the steps:
(§1)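 TEVC was run on Xenopus oocytes ~20 h after injection of wild-type or mutant rP2X7 mRNA, in pH 7.4 HEPES buffer with 0.1 mM flufenamic acid. Receptors were facilitated at 100 µM before recording. Dilution series: ATP 1.5 mM–2 µM (7 points), BzATP 300–0.14 µM (8 points). Responses were normalized to the largest concentration, fitted by nonlinear regression for EC50, and averaged across triplicates (mean ± SD).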

For experiment [2], the target named is T1, rP2X7-Q143A/I214A. The experiment can be described thus: TEVC deactivation time. As to conditions: after 100 μM ATP or 10 μM BzATP. An outline of the steps:
(§2)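 Xenopus oocytes injected with 50 nL of 10 ng/µL mutant rP2X7 mRNA, expressed ~20 h, clamped in pH 7.4 HEPES buffer with 0.1 mM flufenamic acid and EDTA. Currents were evoked by 100 µM ATP or 10 µM BzATP. τ is the time for current to return to 63% of baseline after agonist removal, from a one- or two-phase decay fit. Done in triplicate over first to third applications per oocyte; mean ± SD.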

The target in experiment [3] is T2, rP2X7-I214G (Rattus norvegicus, UniProt Q64663, I214G).
T2 sequence (Q64663 1-595 I214G): T1 sequence (Q64663 1-595 Q143A/I214A) with A143Q, A214G
The experiment can be described thus: TEVC dose response. Particulars: read-out: EC50 (apparent affinity), mean ± SD, triplicate. An outline of the steps: as §1

For experiment [4], the target named is T3, rP2X7-R125A (Rattus norvegicus, UniProt Q64663, R125A).
T3 sequence (Q64663 1-595 R125A): T1 sequence (Q64663 1-595 Q143A/I214A) with R125A, A143Q, A214I
As to the kind of experiment: TEVC dose response. As to conditions: read-out: EC50 (apparent affinity), mean ± SD, triplicate. An outline of the steps: as §1

Experiment [5] deals with T2, rP2X7-I214G. As to the kind of experiment: TEVC deactivation time. As to conditions: after 100 μM ATP or 10 μM BzATP. An outline of the steps: as §2

As usually defined, the EC50 is the concentration that produces a half-maximal response. For the compound BzATP, the EC50 in experiment [1] was found to be 49 ± 4 µM; in experiment [3] it was 8 ± 1 µM; in experiment [4], 5 ± 1 µM. Also, the “deactivation lifetime τ” value in experiment [2] is 4.3 ± 1.7 s; in experiment [5], 8.9 ± 2.2 s.

As for `Nc1ncnc2c1ncn2[C@@H]1O[C@H](COP(=O)(O)OP(=O)(O)OP(=O)(O)O)[C@@H](O)[C@H]1O` [ATP], the results for the EC50 in experiment [1], in experiment [3] and in experiment [4] were 290 ± 20 µM, 171 ± 14 µM and 41 ± 14 µM, respectively. In addition, the “deactivation lifetime τ” value turned out to be 2.9 ± 1.0 s in experiment [2] and 2.9 ± 0.2 s in experiment [5].
